Experimental findings from ChEMBL document CHEMBL2040707, “Fluorinated amino-derivatives of the sesquiterpene lactone, parthenolide, as (19)f NMR probes in deuterium-free environments” (2011) are described below.

Structures are written as SMILES.

The test system of this test is HL-60. Description: Antiproliferative activity against human HL60 cells after 72 hrs by MTT assay. It is filed as functional. The settings on record: HL-60, 72 h. In outline: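 HL-60 cells from ATCC grown in phenol red-free RPMI-1640 with 10% FBS at 37 °C, 5% CO2. Seeded 5,000 cells/well, treated at ten concentrations in quadruplicate (final 0.5% DMSO; vehicle control 0.5% DMSO). After 72 h, MTT (2.5 mg/mL solution) added for 4 h, formazan dissolved in acidic isopropanol/Triton for 16 h, A570 read. GI50 set relative to a Day 0 density plate; 95% CI given.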
The GI50 is the concentration that inhibits growth by half. Read a low GI50 as more potent growth inhibition. Turning to `C/C1=C/CC[C@@]2(C)O[C@@H]2[C@H]2OC(=O)[C@@H](CN3CCCC(F)(F)C3)[C@@H]2CC1`, growth was halved (GI50) at 16900 nM.
What is called TGI is the concentration at which net growth stops. Higher therefore signals less potent growth arrest. For `C/C1=C/CC[C@@]2(C)O[C@@H]2[C@H]2OC(=O)[C@@H](CN3CCCC(C(F)(F)F)C3)[C@@H]2CC1` (stereo partly specified), halving of growth (GI50) required 1690 nM, the LC50 (concentration killing 50% of cells) amounted to 21.3 µM and the TGI amounted to 7.29 µM.
`C/C1=C/CC[C@@]2(C)O[C@@H]2[C@H]2OC(=O)[C@@H](CN3CCC(F)(F)C3)[C@@H]2CC1` had a GI50 of 8320 nM, an LC50 (concentration killing 50% of cells) of 23.8 µM and a TGI of 18.3 µM.
In the same order, the values of `C/C1=C\CC[C@@]2(C)O[C@@H]2[C@H]2OC(=O)[C@@H](CN3CCC(F)(F)CC3)[C@@H]2CC1` are 690 nM, 17.7 µM and 5.58 µM.
For `C/C1=C/CC[C@@]2(C)O[C@@H]2[C@H]2OC(=O)[C@@H](CN3CCC(F)CC3)[C@@H]2CC1` the same measures were 1770 nM, 8.07 µM and 5.7 µM.
Turning to `C/C1=C/CC[C@@]2(C)O[C@@H]2[C@H]2OC(=O)[C@@H](CN3CC[C@H](F)C3)[C@@H]2CC1`, halving of growth (GI50) required 24700 nM and net growth stopped (TGI) at 46.2 µM.
For `C=C1C(=O)O[C@@H]2C3O[C@]3(C)CC/C=C(\C)CC[C@@H]12` (stereo partly specified) the same measures were 520 nM and 1.36 µM.
In the case of `C/C1=C/CC[C@@]2(C)O[C@@H]2[C@H]2OC(=O)[C@@H](CN3CC[C@@H](F)C3)[C@@H]2CC1`, the GI50 turned out to be 580 nM, the LC50 (concentration killing 50% of cells) came to 1.66 µM and the TGI was found to be 1.18 µM.
On to `C/C1=C/CC[C@@]2(C)O[C@@H]2[C@H]2OC(=O)[C@@H](CN3CCC(C(F)(F)F)CC3)[C@@H]2CC1`, for which it took 1000 nM to inhibit growth by half (GI50), the LC50 (concentration killing 50% of cells) amounted to 3.11 µM and total growth inhibition (TGI) required 2.14 µM.
`C/C1=C/CC[C@@]2(C)O[C@@H]2[C@H]2OC(=O)[C@@H](CN3CCCC(F)C3)[C@@H]2CC1` (stereo partly specified): the GI50 amounted to 1130 nM and the TGI was determined as 12.2 µM.
As to `C/C1=C/CC[C@@]2(C)O[C@@H]2[C@H]2OC(=O)[C@@H](CN3CCCC3)[C@@H]2CC1`, the GI50 came out at 750 nM, the LC50 (concentration killing 50% of cells) was 2.54 µM and total growth inhibition (TGI) required 1.74 µM.
In the same order, the values of `C/C1=C/CC[C@@]2(C)O[C@@H]2[C@H]2OC(=O)[C@@H](CN3CCCCC3)[C@@H]2CC1` are 840 nM, 10.1 µM and 3.99 µM.
